The results in this text go back to ChEMBL document CHEMBL4334422, “Toxicities and beneficial protection of H2S donors based on nonsteroidal anti-inflammatory drugs” (Medchemcomm, 2019).

Calls of active or inactive are those of the source. No cut-off for these calls is given here.

The test system of series [1] is Rattus norvegicus. The series can be described thus: Antihypertensive activity in spontaneously hypertensive Wistar kyoto rat assessed as reduction in diastolic arterial pressure at 10 mg/kg, ip administered for 6 hrs and measured every 30 mins post treatment by tail-cuff method. The class given is functional. Put shortly:
(§1)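 Male SHRs (8 weeks, 300 ± 25 g; 6 per group), given compound intraperitoneally once daily at 8 am in 0.5% (w/v) sodium carboxymethyl cellulose/DMSO 3/1 (v/v), 2 mL·kg⁻¹. Vehicle-treated SHR and WKY controls. SBP, DBP and heart rate were measured by tail-cuff on awake, restrained rats before dosing, then every 30 min for 6 h. Values are mean ± SD of four independent experiments.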

Series [2] deals with Rattus norvegicus. The series can be described thus: Antihypertensive activity in spontaneously hypertensive Wistar kyoto rat assessed as reduction in systolic arterial pressure at 10 mg/kg, ip administered for 6 hrs and measured every 30 mins post treatment by tail-cuff method. The class given is functional. A digest of the protocol: as §1
The nature of series [3]: Toxicity in Wistar kyoto rat assessed as inflammatory cell infiltration in gastric mucosa at 6.1 mg/kg, ip administered for 14 days by H and E staining based optical microscopic method. Type of series: organism-based. As to conditions: in vivo, 336 h. Put shortly: (§2)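 WKY rats, 3 per group, were dosed for 14 days, with the compound at 10 mg/kg per dose and the ibuprofen comparator at 6.1 mg/kg. Rats were anaesthetised with ether and killed by cervical dislocation. Stomach and intestine were sectioned at 5-10 µm, stained with haematoxylin and eosin, and examined by optical microscopy.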

Series [4] can be described thus: Cardiotoxicity in SHR rat assessed as coarser myocardial fiber formation at 10 mg/kg, ip administered for 14 days by H and E staining based microscopic assay. Type of series: toxicity, organism-based. As to conditions: in vivo, 336 h. Put shortly:
(§3)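 SHRs were given 10 mg·kg⁻¹ intraperitoneally per day for 14 consecutive days, with an ibuprofen comparator and a normal control. Myocardial tissue was then removed. Sections were HE-stained for light microscopy and also examined by transmission electron microscopy at 6000, 10000 and 20000-fold.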

Series [5] is described as follows: Cardiotoxicity in SHR rat assessed as neatly arranged myocardial fibers at 10 mg/kg, ip administered for 14 days by H and E staining based microscopic assay. Conditions: in vivo, 336 h. The class given is toxicity, organism-based. Put shortly: as §3
Series [6] has as its system Rattus norvegicus. The series can be described thus: Cardioprotective activity in SHR rat assessed as swollen myocardial interstitial vascular at 10 mg/kg, ip administered for 14 days by TEM analysis. Type of series: functional, organism-based. A digest of the protocol:
as §3

Series [7] concerns H9c2. The series can be described thus: Cytotoxicity against rat H9c2 cells assessed as reduction in cell viability at 10 to 80 uM incubated for 24 hrs. The class given is cell-based. As to conditions: h9c2, 24 h. A digest of the protocol:
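Rat cardiac H9c2 cells were grown in DMEM with 10% FBS and penicillin/streptomycin at 37 °C and 5% CO₂. They were seeded at 5×10⁴ cells/mL and allowed to adhere for 8 h. Cells were exposed to 10, 40 or 80 µM compound for 24 h, and survival was compared with untreated cells.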

A short description of series [8]: Toxicity in Wistar kyoto rat assessed as hyperemia in gastrointestinal tissue at 6.1 mg/kg, ip administered for 14 days by H and E staining based optical microscopic method. The class given is organism-based. Conditions: in vivo, 336 h. Put shortly: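 WKY rats (3 per group) were dosed for 14 days with ibuprofen at 6.1 mg·kg⁻¹ per day or test compound at 10 mg·kg⁻¹. Rats were killed by cervical dislocation after ether anaesthesia. Stomach and intestine were cut into 5–10 µm sections, HE-stained and examined by optical microscopy.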

Series [9] deals with Rattus norvegicus. In words: Cardioprotective activity in SHR rat assessed as myocardial contraction band formation at 10 mg/kg, ip administered for 14 days by TEM analysis. Type of series: functional, organism-based. Put shortly: as §3
Series [10] deals with Rattus norvegicus. In words: Cardioprotective activity in SHR rat assessed as myocardial fibrous submucosal swelling at 10 mg/kg, ip administered for 14 days by TEM analysis. Type of series: functional, organism-based. A digest of the protocol: as §3
For series [11], the system named is Rattus norvegicus. The series can be described thus: Cardioprotective activity in SHR rat assessed as myocardial fiber melting at 10 mg/kg, ip administered for 14 days by TEM analysis. Type of series: functional, organism-based. Put shortly: as §3
Series [12] is described as follows: Toxicity in Wistar kyoto rat assessed as inflammatory cell infiltration in gastrointestinal tissue at 6.1 mg/kg, ip administered for 14 days by H and E staining based optical microscopic method. Type of series: organism-based. As to conditions: in vivo, 336 h. Put shortly: as §2
In series [13] the test system is Rattus norvegicus. The series can be described thus: Cardioprotective activity in SHR rat assessed as ventricular pumping dysfunction at 10 mg/kg, ip administered for 14 days by TEM analysis. The class given is functional, organism-based. Put shortly:
as §3

Series [14] is described as follows: Cardiotoxicity in SHR rat assessed as increase in muscle bundle gaps at 10 mg/kg, ip administered for 14 days by H and E staining based microscopic assay. Type of series: toxicity, organism-based. Conditions: in vivo, 336 h. Put shortly:
as §3

The subject of series [15] is Rattus norvegicus. In words: Cardioprotective activity in SHR rat assessed as loosen myocardial fibers at 10 mg/kg, ip administered for 14 days by TEM analysis. Type of series: functional, organism-based. A digest of the protocol: as §3
The nature of series [16]: Toxicity in Wistar kyoto rat assessed as hyperemia in intestinal mucosa at 6.1 mg/kg, ip administered for 14 days by H and E staining based optical microscopic method. The class given is organism-based. As to conditions: in vivo, 336 h. Put shortly: as §2
Series [17] has as its system Rattus norvegicus. In words: Cardioprotective activity in SHR rat assessed as swollen myocardial mitochondria at 10 mg/kg, ip administered for 14 days by TEM analysis. Type of series: functional, organism-based. Put shortly: as §3
Series [18] is described as follows: Cardiotoxicity in SHR rat assessed as reduction in muscle bundle gaps at 10 mg/kg, ip administered for 14 days by H and E staining based microscopic assay. Type of series: toxicity, organism-based. Conditions: in vivo, 336 h. A digest of the protocol: as §3
Series [19] can be described thus: Cardiotoxicity in SHR rat assessed as collagen fibers stained in interstitium at 10 mg/kg, ip administered for 14 days by H and E staining based microscopic assay. Conditions: in vivo, 336 h. The class given is toxicity, organism-based. A digest of the protocol: as §3
The nature of series [20]: Toxicity in Wistar kyoto rat assessed as intestinal mucosal edema at 6.1 mg/kg, ip administered for 14 days by H and E staining based optical microscopic method. As to conditions: in vivo, 336 h. Type of series: organism-based. Put shortly:
as §2

A short description of series [21]: Toxicity in Wistar kyoto rat assessed as swollen gastric mucosal cells at 6.1 mg/kg, ip administered for 14 days by H and E staining based optical microscopic method. The class given is organism-based. As to conditions: in vivo, 336 h. A digest of the protocol: as §2
The nature of series [22]: Cardiotoxicity in SHR rat assessed as appearance of myocardial interstitial collagen fibers at 10 mg/kg, ip administered for 14 days by H and E staining based microscopic assay. Conditions: in vivo, 336 h. Type of series: toxicity, organism-based. A digest of the protocol:
as §3

Series [23] concerns Rattus norvegicus. In words: Cardioprotective activity in SHR rat assessed as myocardial disk dissociation at 10 mg/kg, ip administered for 14 days by TEM analysis. The class given is functional, organism-based. Put shortly:
as §3

Series [24] relates to H9c2. The series can be described thus: Cytoprotective activity against H2O2-induced toxicity in rat H9c2 cells assessed as increase in cell repair at 10 to 80 uM pretreated with compound followed by H2O2 addition and measured after 1 to 8 hrs by giemsa staining based microscopic method. Type of series: functional. A digest of the protocol: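 H9c2 cells were injured with H₂O₂ (400 µM) for 1, 4 or 8 h to give light, medium and heavy damage, in the presence of compound at 10–80 µM. Acetaminophen or ibuprofen served as controls. Viability was measured as mean ± SD of three experiments. SOD and MDA contents were measured as mean ± SD of four experiments. Morphology was assessed by Giemsa staining under light microscopy.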

As for `C[C@H](CS)C(=O)N1CCC[C@H]1C(=O)O`, the outcome in the series on Rattus norvegicus [1] and in the series on Rattus norvegicus [2] was inactive.
As to `COC(=O)C1=C(C)NC(C)=C(C(=O)OC)C1c1ccccc1[N+](=O)[O-]`, the outcome in the series on Rattus norvegicus [1] and with Rattus norvegicus [2] was inactive.
Regarding `CC(C)Cc1ccc(C(C)C(=O)O)cc1` (configuration not stated) [IBUPROFEN], the Activity result in [3] was “Toxic”; in series [4], “Active”; in series [5], “Non-Toxic”; with H9c2 [7] it was “Non-Toxic”; in series [8] it was “Toxic”; in [12], “Toxic”. In addition, the Activity result was “Active” in series [14]; “Toxic” in [16]; “Active” in series [18]; “Active” in [19]; “Toxic” in [20]; “Toxic” in [21]. For the same molecule, in series [22], the result was Active. The result with Rattus norvegicus [6], in the series on Rattus norvegicus [9], in the series with Rattus norvegicus [10], in the series on Rattus norvegicus [11], in the series with Rattus norvegicus [13] and with Rattus norvegicus [15] was Active. Besides, the outcome with Rattus norvegicus [17] and in the series on Rattus norvegicus [23] was Active.
Regarding `CC(=O)Nc1ccc(O)cc1` [ACETAMINOPHEN], the Activity result with H9c2 [7] is “Non-Toxic”. For the same molecule, in the series with H9c2 [24], the result was Active.
